Published values of several laboratories.
Lines come from different studies, so protocols differ. pIC50: −log10 of the molar value.
PPO3: PPO3 (Agaricus bisporus, UniProt C7FF04)
HDAC2: Histone deacetylase 2 (HDAC2, Homo sapiens, UniProt Q92769)
PFF0160c: Dihydroorotate dehydrogenase (quinone), mitochondrial (PFF0160c, Plasmodium falciparum, UniProt Q08210)
PDE5A: cGMP-specific 3',5'-cyclic phosphodiesterase (PDE5A, Homo sapiens, UniProt O76074)
AURKB: Aurora kinase B (AURKB, Homo sapiens, UniProt Q96GD4)
MEP1A: Meprin A subunit alpha (MEP1A, Homo sapiens, UniProt Q16819)
KDM1A: Lysine-specific histone demethylase 1A (KDM1A, Homo sapiens, UniProt O60341)

COc1ccc(N=Nc2c(N)nc(N)nc2N)cc1 — pIC50 (PPO3; enzyme activity; inhibitor; absorbance): 4.36
Cc1ccc(C(C)C)cc1NC(=O)COC(=O)c1ccc(O)cc1O — pIC50 (PPO3; enzyme activity; inhibitor): 5.74
CN(CCCCNC(=O)c1cc2ccccc2[nH]1)[C@@H]1Cc2cccc3[nH]c(=O)n(c23)C1 — pIC50 (5-hydroxytryptamine receptor 2A (HTR2A, Homo sapiens, UniProt P28223); ligand displacement; radioligand): 5.71
CC(C)C[C@H]1CC(=O)N[C@@H](C)C(=O)N[C@@H](CCCCCC(=O)O)C(=O)N[C@@H](Cc2c[nH]c3ccccc23)C(=O)N1 — pIC50 (HDAC2; enzyme activity; inhibitor): 6.70
CCCON(Cc1ccc(C(=O)NO)cc1)C(=O)Nc1ccccc1 — pIC50 (HDAC2; enzyme activity; inhibitor; fluorescence): 5.85
Cc1cc(Nc2ccc(Cl)cc2)n2nc(CN(C)C)nc2n1 — pIC50 (PFF0160c; enzyme activity; inhibitor): < 5.00
CC(C)(C)N1C(=O)[C@H]2Cc3c([nH]c4ccccc34)[C@@H](c3cccnc3)N2C1=O — pIC50 (PDE5A; enzyme activity; inhibitor; FP): 6.39
Cc1cc(Nc2ccc(S(F)(F)(F)(F)F)cc2)n2nc(OCCN(C)C)nc2n1 — pIC50 (PFF0160c; enzyme activity; inhibitor): < 5.00
COC(=O)[C@H]1Cc2c([nH]c3ccccc23)[C@H](c2ccc(OC)c(OC)c2)N1C(=O)CCl — pIC50 (PDE5A; enzyme activity; inhibitor; FP): < 5.00
CCCC[C@H](NC(=O)[C@H](C)c1c(C)[nH]c2ccc(O)cc12)c1ncc(-c2cc3ccccc3nc2OC)[nH]1 — pIC50 (Cannabinoid receptor 1 (CNR1, Homo sapiens, UniProt P21554); cell-free assay): 5.01
Cc1cc(Nc2ccc3c(c2)CCCC3)n2ccnc2n1 — pIC50 (PFF0160c; enzyme activity; inhibitor): 7.00
CN(C)CCOc1ccc(-c2nc(-c3ccncc3)c(-c3ccc4c(c3)CC/C4=N\O)[nH]2)cc1 — pIC50 (Serine/threonine-protein kinase A-Raf (ARAF, Homo sapiens, UniProt P10398); enzyme activity; inhibitor; lysate): < 5.00
Cc1cnc(-c2ccc(-c3ccc(NC(=O)Nc4c(F)cc(F)cc4F)cc3F)c3c2C(=O)NC3)[nH]1 — pIC50 (AURKB; enzyme activity; inhibitor): 8.43
CCN1C(=O)[C@H]2Cc3c([nH]c4ccccc34)[C@@H](c3ccc(OC)c(OC)c3)N2C1=O — pIC50 (PDE5A; enzyme activity; inhibitor; FP): 5.29
Cc1ccc(C(C)C)cc1NC(=O)COC(=O)/C=C/c1ccc(O)cc1 — pIC50 (PPO3; enzyme activity; inhibitor): 5.85
Cc1[nH]ncc1C(=O)N1CCC(C)(NC(=O)c2c[nH]c(=O)c3ccccc23)C1 (stereo not drawn) — pIC50 (Poly [ADP-ribose] polymerase 1 (PARP1, Homo sapiens, UniProt P09874); enzyme activity; inhibitor): 6.10
COc1ccc(N=Nc2c(N)nc(N)nc2Cl)cc1 — pIC50 (PPO3; enzyme activity; inhibitor; absorbance): 4.55
O=C(CCN(Cc1ccc2c(c1)OCO2)Cc1ccc(Cl)c(O)c1F)NO — pIC50 (MEP1A; enzyme activity; inhibitor): 6.80
CNCCOc1nc2nc(C)cc(Nc3ccc(C(F)(F)F)cc3)n2n1 — pIC50 (PFF0160c; enzyme activity; inhibitor): < 5.00
CCCCc1ccc(-c2ccc(-c3cc(C(=O)O)c4ccc(OC)cc4n3)o2)cc1 — pIC50 (Eukaryotic initiation factor 4A-I (EIF4A1, Homo sapiens, UniProt P60842); ATPase activity; inhibitor; absorbance): < 3.82
CCN1C(=O)[C@H]2Cc3c([nH]c4ccccc34)[C@@H](c3cccnc3)N2C1=O — pIC50 (PDE5A; enzyme activity; inhibitor; FP): 6.85
Cc1ccc(C(C)C)cc1NC(=O)COC(=O)c1ccc(O)cc1 — pIC50 (PPO3; enzyme activity; inhibitor): 4.75
O=C1[C@@H]2Cc3c([nH]c4ccccc34)[C@@H](c3cccnc3)N2C(=O)N1c1ccc(Cl)cc1 — pIC50 (PDE5A; enzyme activity; inhibitor; FP): 5.90
CC(=O)N[C@@H](CC(=O)O)C(=O)N[C@@H](CCC(=O)O)C(=O)N[C@H](C(=O)N[C@H](C=O)CC(=O)O)C(C)C — pIC50 (Caspase-6 (CASP6, Homo sapiens, UniProt P55212); enzyme activity; inhibitor): 7.63
CCCSc1nc(Sc2nc3ccccc3s2)c2nnn(CCO)c2n1 — pIC50 (KDM1A; enzyme activity; inhibitor; fluorescence): 6.07
Nc1cc(Nc2ccc(C(F)(F)F)cc2)n2ncnc2n1 — pIC50 (PFF0160c; enzyme activity; inhibitor): 4.51
Cc1cc(Nc2cccc(Cl)c2)n2nc(CN)nc2n1 — pIC50 (PFF0160c; enzyme activity; inhibitor): < 5.00
Cc1cc(Nc2cc3ncccc3c(N[C@@H]3C[C@H]4CC[C@@H](C3)N4CCC#N)n2)n[nH]1 — pIC50 (AURKB; target engagement in cells; inhibitor; BRET): < 5.00
CC(=O)Nc1ccc(N=Nc2c(N)nc(N)nc2N)cc1 — pIC50 (PPO3; enzyme activity; inhibitor; absorbance): 4.53
Cc1cnc(Nc2ccc(N3CCN(C)CC3)cc2)nc1Nc1cccc(S(=O)(=O)NC(C)(C)C)c1 — pIC50 (AURKB; enzyme activity; inhibitor; mobility shift): 7.48
CC(C)(C)n1nc(-c2ccc3nc(OC4CC4)ccc3c2)c(C(N)=O)c1N — pIC50 (AURKB; cell-free assay; inhibitor): < 5.00
N#CC(C(=O)c1ccc(Cl)cc1Cl)=C1NC(=O)c2ccc(OCc3ccc4c(c3)OCO4)cc2N1 — pIC50 (Cytoplasmic dynein 1 heavy chain 1 (DYNC1H1, Homo sapiens, UniProt Q14204); ATPase activity; inhibitor): 3.89
CNCCc1nc2nc(C)cc(Nc3cccc(Cl)c3)n2n1 — pIC50 (PFF0160c; enzyme activity; inhibitor): < 5.00
COc1ccc(C2=NN(C3CCCCCC3)C(=O)[C@@H]3CC=CC[C@H]23)cc1-c1ccc(C(=O)NCC(N)=O)cc1 (relative stereo) — pIC50 (3',5'-cyclic-AMP phosphodiesterase 4A (PDE4A, Homo sapiens, UniProt P27815); enzyme activity; inhibitor): 6.50
CCCSc1nc(Sc2nnnn2C)c2nnn(C3CCCC3)c2n1 — pIC50 (KDM1A; enzyme activity; inhibitor; fluorescence): 6.38
Cc1cc(Nc2ccc(Cl)cc2)n2nc(CN)nc2n1 — pIC50 (PFF0160c; enzyme activity; inhibitor): < 5.00
COc1ccc2c(Oc3ccc4c(C(=O)Nc5ccccc5N)cccc4c3)ccnc2c1 — pIC50 (AURKB; enzyme activity; inhibitor): 8.05
Cc1ccc(NC(=O)c2ccc(C)c(C(F)(F)F)c2)cc1C#Cc1nn(C2CCC(O)CC2)c2ncnc(N)c12 (stereo not drawn) — pIC50 (Cytoplasmic tyrosine-protein kinase BMX (BMX, Homo sapiens, UniProt P51813); enzyme activity; inhibitor; radiometric): 7.68
Cc1cc(Nc2ccc(Cl)cc2)n2[nH]c(=O)nc2n1 — pIC50 (PFF0160c; enzyme activity; inhibitor): < 5.00
CN1CCN(c2ccc(Nc3ncc4cc(C#N)c(=O)n(C5CCCC5)c4n3)cc2)CC1 — pIC50 (Tyrosine-protein kinase TXK (TXK, Homo sapiens, UniProt P42681); enzyme activity; inhibitor): 6.19
Cc1cc(Nc2ccc(C(F)(F)F)cc2)n2nc(OCCN(C)C)nc2n1 — pIC50 (PFF0160c; enzyme activity; inhibitor): < 5.00
O=C(CCN(Cc1ccc(Cl)cc1F)Cc1ccc(Cl)c(O)c1F)NO — pIC50 (MEP1A; enzyme activity; inhibitor): 6.67
